Consider three compounds from ChEMBL document CHEMBL3526107, “In vivo-formed versus preformed metabolite kinetics of trans-resveratrol-3-sulfate and trans-resveratrol-3-glucuronide” (Drug Metab Dispos, 2012).

Format in all cases: ADME, organism-based
Series [1] can be described thus: Volume of distribution at steady state in C57BL/6 mouse at 3.5 mg/kg administered intraarterially by LC-MS/MS analysis. Set-up: dose 3.5 mg/kg, route intra-arterial. To be noted: in vivo, read-out: Vdss. A digest of the protocol: (§1)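 Single 3.5 mg/kg intraarterial bolus in saline via carotid cannula to fasted male C57BL/6 mice; n = 4. Blood (20 µl) is drawn serially over 2.5–600 min and at 24 h. Plasma with ascorbic acid is precipitated with methanol containing acetaminophen IS, then quantified by negative-mode LC-MS/MS. Noncompartmental parameters: trapezoidal AUC, Cl = Dose/AUC0-inf, Vss = Cl×MRT0-inf, t1/2 = 0.693/terminal slope.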

A short description of series [2]: AUC (0 to infinity) in C57BL/6 mouse at 3.5 mg/kg administered intraarterially by LC-MS/MS analysis. On the set-up: time infinity, dose 3.5 mg/kg, route intra-arterial. The settings on record: plasma. A digest of the protocol:
as §1

Series [3] in a line: AUC (0 to t) in C57BL/6 mouse at 3.5 mg/kg administered intraarterially by LC-MS/MS analysis. Set-up: dose 3.5 mg/kg, route intra-arterial. To be noted: plasma. A digest of the protocol:
as §1

Series [4] is described as follows: Clearance in C57BL/6 mouse at 3.5 mg/kg administered intraarterially by LC-MS/MS analysis. On the set-up: dose 3.5 mg/kg, route intra-arterial. The settings on record: in vivo. The essentials: as §1
Series [5] is described as follows: Tmax in C57BL/6 mouse at 3.5 mg/kg administered intraarterially by LC-MS/MS analysis. To be noted: in vivo. Set-up: dose 3.5 mg/kg, route intra-arterial. The essentials: as §1
Series [6] can be described thus: Terminal half life in C57BL/6 mouse at 3.5 mg/kg administered intraarterially by LC-MS/MS analysis. Set-up: dose 3.5 mg/kg, route intra-arterial. The settings on record: in vivo, read-out: beta t1/2. The essentials:
as §1

Series [7] in a line: Cmax in C57BL/6 mouse at 3.5 mg/kg administered intraarterially by LC-MS/MS analysis. Set-up: dose 3.5 mg/kg, route intra-arterial. The settings on record: in vivo. A digest of the protocol: as §1
A short description of series [8]: Terminal half life in C57BL/6 mouse at 15 mg/kg administered intraarterially by LC-MS/MS analysis. Set-up: dose 15 mg/kg, route intra-arterial. The settings on record: in vivo, read-out: beta t1/2. A digest of the protocol:
(§2)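 Male C57BL/6 mice (20–25 g), fasted for the first 10 h of sampling. Single 15 mg/kg bolus in 20% 2-hydroxypropyl-β-cyclodextrin in saline via carotid artery cannula. Serial 20 µl blood draws from 2.5 to 600 min, plus 24 h; n = 5. Plasma is methanol-precipitated (acetaminophen IS) and run on negative-ESI LC-MS/MS. Noncompartmental analysis: linear trapezoidal AUC, Cl = Dose/AUC0-inf, Vss = Cl×MRT, t1/2 = 0.693/k.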

Series [9] can be described thus: Clearance in C57BL/6 mouse at 15 mg/kg administered intraarterially by LC-MS/MS analysis. On the set-up: dose 15 mg/kg, route intra-arterial. The settings on record: in vivo. The essentials:
as §2

A short description of series [10]: AUC (0 to t) in C57BL/6 mouse at 15 mg/kg administered intraarterially by LC-MS/MS analysis. The settings on record: plasma. Set-up: dose 15 mg/kg, route intra-arterial. The essentials:
as §2

Series [11] in a line: Volume of distribution at steady state in C57BL/6 mouse at 15 mg/kg administered intraarterially by LC-MS/MS analysis. On the set-up: dose 15 mg/kg, route intra-arterial. To be noted: in vivo, read-out: Vdss. The essentials:
as §2

A short description of series [12]: Cmax in C57BL/6 mouse at 15 mg/kg administered intraarterially by LC-MS/MS analysis. Set-up: dose 15 mg/kg, route intra-arterial. To be noted: in vivo. A digest of the protocol: as §2
The nature of series [13]: AUC (0 to infinity) in C57BL/6 mouse at 15 mg/kg administered intraarterially by LC-MS/MS analysis. On the set-up: time infinity, dose 15 mg/kg, route intra-arterial. To be noted: plasma. The essentials: as §2
The nature of series [14]: Tmax in C57BL/6 mouse at 15 mg/kg administered intraarterially by LC-MS/MS analysis. To be noted: in vivo. On the set-up: dose 15 mg/kg, route intra-arterial. The essentials:
as §2

Series [15] is described as follows: Tmax in C57BL/6 mouse at 5 mg/kg administered intraarterially by LC-MS/MS analysis. Set-up: dose 5 mg/kg, route intra-arterial. The settings on record: in vivo. The essentials:
(§3)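 Carotid-cannulated male C57BL/6 mice, food withheld for the first 10 h, dosed at 5 mg/kg intraarterially in saline; n = 4. Serial plasma samples taken 2.5–600 min are analysed by LC-MS/MS in negative ESI mode after methanol precipitation with acetaminophen as IS. Noncompartmental analysis uses linear trapezoidal AUC, with Cl = Dose/AUC0-inf, Vss = Cl×MRT, and t1/2 = 0.693/k.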

Series [16] is described as follows: AUC (0 to t) in C57BL/6 mouse at 5 mg/kg administered intraarterially by LC-MS/MS analysis. Set-up: dose 5 mg/kg, route intra-arterial. The settings on record: plasma. The essentials: as §3
A short description of series [17]: Clearance in C57BL/6 mouse at 5 mg/kg administered intraarterially by LC-MS/MS analysis. On the set-up: dose 5 mg/kg, route intra-arterial. To be noted: in vivo. The essentials:
as §3

A short description of series [18]: Volume of distribution at steady state in C57BL/6 mouse at 5 mg/kg administered intraarterially by LC-MS/MS analysis. On the set-up: dose 5 mg/kg, route intra-arterial. To be noted: in vivo, read-out: Vdss. A digest of the protocol:
as §3

Series [19] can be described thus: AUC (0 to infinity) in C57BL/6 mouse at 5 mg/kg administered intraarterially by LC-MS/MS analysis. Set-up: time infinity, dose 5 mg/kg, route intra-arterial. The settings on record: plasma. A digest of the protocol:
as §3

Series [20] in a line: Cmax in C57BL/6 mouse at 5 mg/kg administered intraarterially by LC-MS/MS analysis. Set-up: dose 5 mg/kg, route intra-arterial. The settings on record: in vivo. The essentials:
as §3

Series [21] is described as follows: Terminal half life in C57BL/6 mouse at 5 mg/kg administered intraarterially by LC-MS/MS analysis. Set-up: dose 5 mg/kg, route intra-arterial. The settings on record: in vivo, read-out: beta t1/2. The essentials: as §3

Each structure is given as a SMILES string.

In general, AUC(0-inf) refers to the area under the concentration-time curve extrapolated to infinity. Read a low AUC(0-inf) as less exposure. As usually defined, the AUC(0-t) is the area under the concentration-time curve up to a stated or last time point. High values mean high exposure, low ones low exposure. For orientation: clearance means the rate of elimination divided by the concentration. Read a low clearance as inefficient removal. A word on the Tmax: it is the time from dosing to the highest level. As a reminder, the Cmax is the peak of the concentration-time curve. As for `O=C(O)[C@H]1O[C@@H](Oc2cc(O)cc(/C=C/c3ccc(O)cc3)c2)[C@H](O)[C@@H](O)[C@@H]1O`, in series [1], the Vd turned out to be 4.55 L/kg. Also, the area under the curve AUC(0-inf) in series [2] is 11.8 µM·h. In series [3], this compound had an AUC(0-t) of 10.8 µM·h. This compound also came in with a clearance in series [4] of 13.8 mL/min/kg. Also, the Tmax in series [5] is 2.5 min. Further, in series [6], the half-life was 4.54 h. Also, the peak level in [7] (Cmax) was 27.8 µM.

On to `Oc1ccc(/C=C/c2cc(O)cc(O)c2)cc1` [RESVERATROL], for which the half-life in series [8] worked out at 3.18 h. In series [9], this compound came in with a clearance of 119 mL/min/kg. This compound also had an AUC(0-t) in [10] of 8.5 µM·h. Besides, the Vd in series [11] was found to be 37.6 L/kg. In series [12], this compound returned a maximum concentration (Cmax) of 15.3 µM. This compound also had an AUC(0-inf) in series [13] of 9.85 µM·h. Besides, the time of peak concentration (Tmax) in series [14] was 2.5 min.

Turning to `O=S(=O)(O)Oc1cc(O)cc(/C=C/c2ccc(O)cc2)c1`, the Tmax in series [15] was 2.5 min. Besides, the AUC(0-t) in series [16] was 4.05 µM·h. Besides, the clearance in series [17] is 76.3 mL/min/kg. Moreover, the Vd in series [18] worked out at 6.37 L/kg. The area under the curve AUC(0-inf) in series [19] was 4.26 µM·h. This compound also registered a Cmax in [20] of 14.8 µM. The half-life in series [21] is 2.13 h.
